Among the data in ChEMBL document CHEMBL1177861, “Structural determinants of resveratrol for cell proliferation inhibition potency: experimental and docking studies of new analogs” (Eur J Med Chem, 2010) are IC50 and Activity values, retold here.

In assay [1] the test system is SW480. Kind of assay: Antiproliferative activity against human SW480 cells assessed as cell viability using propidium iodide staining after 48 hrs. It is filed as functional, cell-based. To be noted: for IC50: SW480, 48 h. The procedure, abridged:
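SW480 cells grown in RPMI with 10% FBS and 1% antibiotics; 30,000 cells/well seeded, treated after 24 h with compound in 0.1% DMSO (1 nM to 100 µM; 0.1% DMSO control). At 48 h adherent (trypsinized) plus detached cells stained with 1 µg/mL propidium iodide, counted by flow cytometry. IC50 from parametric regression of % viable cells vs control; triplicate wells, three experiments.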

The subject of assay [2] is SW480. Nature of the assay: Cell cycle arrest in human SW480 cells assessed as accumulation at G0/G1 phase at 30 uM after 48 hrs by flow cytometry. The format is functional. The procedure, abridged:
(§1)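 SW480 cells treated 48 h at 30 µM in 0.1% DMSO medium. DNA content measured by propidium iodide flow cytometry. Cells gated as 2n G0/G1, S (2<n<4), 4n G2/M and >4n (polyploid). Data are means ± SD of a representative experiment among three independent.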

Assay [3] concerns SW480. Nature of the assay: Cell cycle arrest in human SW480 cells assessed as accumulation at S phase at 30 uM after 48 hrs by flow cytometry. The format is functional. Put shortly: as §1
(In general: In flow cytometry, cells or beads pass a laser one at a time.)

Assay [4] relates to SW480. Nature of the assay: Cell cycle arrest in human SW480 cells assessed as 4n cells at 30 uM after 48 hrs by flow cytometry. It is filed as functional. Put shortly:
as §1

The subject of assay [5] is SW480. Nature of the assay: Cell cycle arrest in human SW480 cells assessed as >4n cells at 30 uM after 48 hrs by flow cytometry. It is filed as functional. Put shortly:
as §1

The test system of assay [6] is SW480. Nature of the assay: Cell cycle arrest in human SW480 cells assessed as disturbance of diploid cells at 30 uM after 48 hrs by flow cytometry. It is filed as functional, cell-based. The procedure, abridged: as §1
Assay [7] has as its system SW480. Nature of the assay: Cell cycle arrest in human SW480 cells assessed as polyploid cells generation at 30 uM after 48 hrs by flow cytometry. It is filed as functional, cell-based. The procedure, abridged:
as §1

Assay [8] concerns SW480. Nature of the assay: Cell cycle arrest in human SW480 cells assessed as tetraploid cells generation at 30 uM after 48 hrs by flow cytometry. It is filed as functional, cell-based. The procedure, abridged: as §1
For assay [9], the system named is SW480. Nature of the assay: Cell cycle arrest in human SW480 cells assessed as accumulation of polyploid cells at 0.5 uM after 48 hrs by microscopic analysis. The format is functional, cell-based. Put shortly:
(§2)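 SW480 cells left untreated or exposed to 0.5 µM for 48 h. Actin was immunostained (Alexa 488) to show cell shape and nuclei were stained with Hoechst 33342. Fluorescence microscopy at 100x with identical settings; example of three independent experiments.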

Assay [10] concerns SW480. Kind of assay: Cell cycle arrest in human SW480 cells assessed as increase of 4n and >4n cells at 0.2 uM after 48 hrs by flow cytometry. The format is functional, cell-based. The procedure, abridged: (§3)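 SW480 cells treated for 48 h at 0.2, 0.5 or 1.0 µM. DNA content was read by propidium iodide staining and flow cytometry. Populations were gated as 2n G0/G1, S (2<n<4), 4n G2/M and >4n. Means ± SD of a representative experiment out of three.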

For assay [11], the system named is SW480. Nature of the assay: Cell cycle arrest in human SW480 cells assessed as increase of 4n and >4n cells at 1 uM after 48 hrs by flow cytometry. The format is functional, cell-based. The procedure, abridged: as §3
In assay [12] the test system is SW480. Kind of assay: Antiproliferative activity against human SW480 cells assessed as cell viability using propidium iodide staining. The format is functional, cell-based. The conditions noted are these: TDE = time-dependent effect. Put shortly: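 SW480 colon carcinoma cells grown in RPMI with 10% FBS and 1% antibiotics. 30,000 cells/well were seeded, then treated after 24 h in medium with 0.1% DMSO (vehicle control 0.1% DMSO) at 1 nM to 100 µM for 48 h. Adherent plus detached cells were stained with 1 µg/mL propidium iodide and counted by flow cytometry. IC50 came from parametric regression of % viable cells vs control. Triplicate wells, three experiments.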

In assay [13] the test system is SW480. Nature of the assay: Antiproliferative activity against human SW480 cells assessed as cell viability using propidium iodide staining at 0.2 uM after 72 hrs. It is filed as functional, cell-based. Put shortly:
(§4)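 SW480 cells (RPMI, 10% FBS, 1% antibiotics) seeded at 30,000/well and treated 24 h later in 0.1% DMSO medium; 0.1% DMSO alone as control. After 24, 48 and 72 h, trypsinized adherent plus detached cells were labelled with 1 µg/mL propidium iodide and viable (PI-excluding) cells counted by flow cytometry. Triplicate wells; representative of three experiments, means ± SD.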

The subject of assay [14] is SW480. Nature of the assay: Antiproliferative activity against human SW480 cells assessed as cell viability using propidium iodide staining at 0.5 uM after 72 hrs. It is filed as functional, cell-based. The procedure, abridged: as §4
In assay [15] the test system is SW480. Nature of the assay: Cell cycle arrest in human SW480 cells assessed as increase of 4n and >4n cells at 0.5 uM after 48 hrs by flow cytometry. The format is functional, cell-based. The procedure, abridged:
as §3

Assay [16] concerns SW480. Nature of the assay: Cell cycle arrest in human SW480 cells assessed as mitotic disturbances using Hoechst staining at 0.5 uM after 48 hrs by microscopic analysis. The format is functional, cell-based. Put shortly: as §2
Assay [17] concerns SW480. Nature of the assay: Cell cycle arrest in human SW480 cells assessed as cytokinesis cells at 0.5 uM after 48 hrs by microscopic analysis. It is filed as functional, cell-based. The procedure, abridged: as §2
The test system of assay [18] is SW480. Kind of assay: Antiproliferative activity against human SW480 cells assessed as cell viability using propidium iodide staining after 48 hrs. The conditions noted are these: SW480, 48 h.

Calls of active or inactive are those of the source. The calls are words filed in the database; no cut-off is given here.

In general, IC50 refers to the midpoint of a concentration-inhibition curve. With `COc1cc(/C=C/c2cc(OC)cc(OC)c2O)cc(OC)c1`, the IC50 in the assay with SW480 [1] was 17 µM. Besides, the Activity was 50% with SW480 [2], 15% with SW480 [3], 25% with SW480 [4] and 10% in the assay on SW480 [5].
As for `COc1cc(/C=C\c2ccc(OC)c(OC)c2)cc(OC)c1` [(Z)-3,4,3',5'-TETRAMETHOXYSTILBENE], the half-maximal inhibitory concentration (IC50) in the assay with SW480 [1] stood at 9.5 µM. The result with SW480 [6], with SW480 [7] and in the assay with SW480 [8] was Active.
Turning to `COc1ccc(/C=C\c2cc(OC)cc(OC)c2)cc1` [8Z-3,4',5-TRIMETHOXYSTILBENE], the Activity entry in the assay with SW480 [1] is “Dose-dependent effect”; in the assay with SW480 [12], “tde”. The IC50 in the assay on SW480 [1] is 0.3 µM; with SW480 [18] it was 300 nM. Further, the outcome with SW480 [6], with SW480 [7], with SW480 [8], in the assay on SW480 [9], in the assay with SW480 [11] and in the assay with SW480 [15] was Active. The result with SW480 [16] and with SW480 [17] was Active. Also, the result in the assay with SW480 [10], in the assay with SW480 [13] and in the assay on SW480 [14] was inactive.
In the case of `COc1cc(/C=C/c2ccc(OC)c(OC)c2)c(O)c(OC)c1`, in the assay with SW480 [1], the IC50 came to 42 µM.
With `COc1cc(/C=C\c2cc(OC)cc(OC)c2)cc(OC)c1`, the IC50 with SW480 [1] stood at 13 µM. The outcome in the assay with SW480 [6], in the assay on SW480 [7] and in the assay with SW480 [8] was Active.
On to `COc1cc(/C=C/c2cc(OC)cc(OC)c2)cc(OC)c1`, for which the IC50 in the assay with SW480 [1] amounted to 48 µM. Also, the Activity in the assay with SW480 [2] was determined as 50%; in the assay on SW480 [3], 15%; in the assay on SW480 [4], 25%; in the assay on SW480 [5] it was 10%.
As for `COc1ccc(/C=C/c2cc(OC)cc(OC)c2O)cc1`, the IC50 with SW480 [1] is 43 µM. Moreover, the result in the assay with SW480 [6], in the assay on SW480 [7] and in the assay with SW480 [8] was Active.
Regarding `Oc1ccc(/C=C\c2cc(O)cc(O)c2)cc1` [CIS-RESVERATROL], the IC50 in the assay with SW480 [1] is 90 µM. Also, the Activity in the assay with SW480 [2] came out at 50%; in the assay on SW480 [3] it was 15%; in the assay with SW480 [4] it was 25%; with SW480 [5] it was 10%.
As to `COc1ccc(/C=C\c2cc(OC)cc(OC)c2O)cc1`, in the assay on SW480 [1], the IC50 was 18 µM. The result in the assay on SW480 [6], in the assay on SW480 [7] and with SW480 [8] was Active.
On to `COc1cc(/C=C\c2cc(OC)cc(OC)c2O)cc(OC)c1`, for which the IC50 with SW480 [1] stood at 7 µM. Also, the outcome with SW480 [6], in the assay on SW480 [7] and in the assay on SW480 [8] was Active.
On to `Oc1ccc(/C=C/c2cc(O)cc(O)c2)cc1` [RESVERATROL], for which the IC50 with SW480 [1] amounted to 20 µM.
Consider `COc1ccc(/C=C/c2cc(OC)cc(OC)c2)cc1` [TRISMETHOXYRESVERATROL], for which the IC50 in the assay with SW480 [1] turned out to be 54 µM. For the same compound, the outcome with SW480 [6], in the assay on SW480 [7] and in the assay with SW480 [8] was Active.
As for `COc1cc(/C=C/c2ccc(OC)c(OC)c2)cc(OC)c1` [(E)-3,4,3',5'-TETRAMETHOXYSTILBENE], in the assay on SW480 [1], the IC50 stood at 100 µM. Further, the Activity in the assay with SW480 [2] turned out to be 50%; in the assay with SW480 [3], 15%; with SW480 [4] it was 25%; in the assay on SW480 [5] it was 10%.
For `COc1cc(/C=C\c2ccc(OC)c(OC)c2)c(O)c(OC)c1`, the IC50 in the assay with SW480 [1] is 10 µM. The outcome in the assay with SW480 [6], in the assay with SW480 [7] and in the assay on SW480 [8] was Active.
